Test results: ChEMBL document CHEMBL5661969, “Preclinical evaluation of a potent novel DNA-dependent protein kinase inhibitor NU7441” (Cancer Res, 2006)

Assays:
[1] = Inhibition of DNA-PK in Chinese hamster DNA-PK proficient V3-YAC cells assessed as potentiation of etoposide-induced cytotoxicity by measuring etoposide LD90 at 0.5 umol/L measured after 16 hrs by crystal violet staining based assay; design: species or system Cricetulus griseus; details: dose 0.5 µmol/L, condition cancer
[2] = Inhibition of DNA-PK in Chinese hamster DNA-PK proficient V3-YAC cells assessed as potentiation of ionizing radiation-induced cytotoxicity by measuring radiation LD90 at 0.5 umol/L preincubated for 1 hr followed by gamma-irradiation and measured after 16 hrs by crystal violet staining based assay; design: species or system Cricetulus griseus; details: dose 0.5 µmol/L; time 17 hrs; condition cancer
Outline: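 Clonogenic assay in V3/V3-YAC cells. Cells were then reseeded in drug-free medium, and crystal violet colonies were counted after 10–14 days. LD90 is the radiation dose killing 90%. DMR90 is LD90 without inhibitor divided by LD90 with inhibitor.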

[3] = Cytotoxicity against Chinese hamster DNA-PK deficient V3 cells assessed as reduction in cell survival at 0.5 umol/L measured after 16 hrs in presence of etoposide by crystal violet staining based assay; assay type: toxicity, Cricetulus griseus; details: v3, 16 h, 0.5 µM, dose 0.5 µmol/L
Outline: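 Exponentially growing cells exposed 16 h to agent (0.5 or 1.0 μmol/L), with or without etoposide or doxorubicin, at 0.5% DMSO final; controls get DMSO alone. Cells are then trypsinized, reseeded at 100–100,000 per dish in drug-free medium and grown 10–14 days. Colonies stained with crystal violet and counted automatically.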

[4] = Growth inhibition of human LoVo cells measured after 5 days by crystal violet staining based assay; assay type: toxicity, cell-based; details: time 5 day
Outline: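 LoVo and SW620 cells in 96-well plates under 5-day continuous exposure to agent, and growth measured relative to control.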

SW-620 [5] = assay: Induction of DNA damage in human SW620 cells assessed as formation of gammaH2AX phosphorylation foci per cell at 1 umol/L measured after 1 hr by DAPI staining based immunofluorescence microscopic analysis; assay type: toxicity; details: sw-620, 1 h, 1 µM, dose 1 µmol/L
Outline: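 SW620 cells on coverslips at 50–70% confluence, preincubated 1 h ± 1 μmol/L agent, then 1 μmol/L etoposide for 1 h, washed three times, and kept ± agent for up to 24 h. Fixation in −20 °C methanol, then anti-γH2AX Ser139 antibody with FITC secondary and DAPI mounting. Foci counted in 30 nuclei from three areas per sample, in triplicate.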

[6] = AUCinfinity in BALB/c mouse at 5 mg/kg, iv by HPLC analysis; assay type: ADME, organism-based; details: in vivo
Outline: (§1)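 Female BALB/c mice dosed 5 mg/kg i.v. in 10% DMSO/10% cyclodextrin in saline, or 10 mg/kg i.p. or orally at 1 mg/mL in 40% PEG400/saline. Plasma taken at 5, 10, 15, 30, 60, 90, 120, 180, 240 and 360 min, three mice per time. Acetonitrile precipitation, C18 HPLC with UV detection at 329 nm against a plasma standard curve. Parameters derived from mean concentrations.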

[7] = Cmax in BALB/c mouse at 10 mg/kg, po by HPLC analysis; assay type: ADME, organism-based; details: in vivo; outline: as §1
[8] = Tmax in BALB/c mouse at 10 mg/kg, po by HPLC analysis; assay type: ADME, organism-based; details: in vivo; outline: as §1
[9] = AUClast in BALB/c mouse at 10 mg/kg, po by HPLC analysis; assay type: ADME, organism-based; details: in vivo; outline: as §1
[10] = Elimination half life in BALB/c mouse at 10 mg/kg, po by HPLC analysis; assay type: ADME, organism-based; details: in vivo, read-out: beta t1/2; outline: as §1
[11] = Oral bioavailability in BALB/c mouse at 10 mg/kg by HPLC analysis; assay type: ADME, organism-based; details: in vivo; outline: as §1
[12] = Tmax in BALB/c mouse at 10 mg/kg, ip by HPLC analysis; assay type: ADME, organism-based; details: in vivo; outline: as §1
[13] = Clearance in BALB/c mouse at 10 mg/kg, ip by HPLC analysis; assay type: ADME, organism-based; details: in vivo; outline: as §1
[14] = Ratio of drug level in tumor to plasma of human SW620 cell xenografted athymic nude CD1 mouse at 10 mg/kg, ip measured after 15 mins by HPLC analysis; assay type: ADME, organism-based; details: tumor and plasma
Outline: (§2)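 Female CD-1 nu/nu mice bearing s.c. flank SW620 tumours (1×10^7 cells, ~650 mm³ at 10–14 days) given 10 mg/kg i.p. Tissues snap frozen, homogenised 1:3 in PBS. Acetonitrile precipitation, C18 HPLC with acetate pH 5/acetonitrile 75:25 mobile phase, UV 329 nm; tissue levels by method of addition. Tissue/plasma ratio, mean of three mice per time.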

[15] = Ratio of drug level in tumor to plasma of human SW620 cell xenografted athymic nude CD1 mouse at 10 mg/kg, ip measured after 60 mins by HPLC analysis; assay type: ADME, organism-based; details: tumor and plasma; outline: as §2
[16] = Ratio of drug level in tumor to plasma of human SW620 cell xenografted athymic nude CD1 mouse at 10 mg/kg, ip measured after 240 mins by HPLC analysis; assay type: ADME, organism-based; details: tumor and plasma; outline: as §2
[17] = Ratio of drug level in brain to plasma of human SW620 cell xenografted athymic nude CD1 mouse at 10 mg/kg, ip measured after 15 mins by HPLC analysis; assay type: ADME, organism-based; details: brain and plasma, read-out: BPR; outline: as §2
[18] = Ratio of drug level in brain to plasma of human SW620 cell xenografted athymic nude CD1 mouse at 10 mg/kg, ip measured after 30 mins by HPLC analysis; assay type: ADME, organism-based; details: brain and plasma, read-out: BPR; outline: as §2
[19] = Ratio of drug level in kidney to plasma of human SW620 cell xenografted athymic nude CD1 mouse at 10 mg/kg, ip measured after 60 mins by HPLC analysis; assay type: ADME, organism-based; outline: as §2
[20] = Ratio of drug level in liver to plasma of human SW620 cell xenografted athymic nude CD1 mouse at 10 mg/kg, ip measured after 15 mins by HPLC analysis; assay type: ADME, organism-based; outline: as §2
[21] = Ratio of drug level in liver to plasma of human SW620 cell xenografted athymic nude CD1 mouse at 10 mg/kg, ip measured after 90 mins by HPLC analysis; assay type: ADME, organism-based; outline: as §2
[22] = Ratio of drug level in liver to plasma of human SW620 cell xenografted athymic nude CD1 mouse at 10 mg/kg, ip measured after 240 mins by HPLC analysis; assay type: ADME, organism-based; outline: as §2
[23] = Ratio of drug level in spleen to plasma of human SW620 cell xenografted athymic nude CD1 mouse at 10 mg/kg, ip measured after 15 mins by HPLC analysis; assay type: ADME, organism-based; outline: as §2
[24] = Ratio of drug level in spleen to plasma of human SW620 cell xenografted athymic nude CD1 mouse at 10 mg/kg, ip measured after 30 mins by HPLC analysis; assay type: ADME, organism-based; outline: as §2
[25] = Ratio of drug level in spleen to plasma of human SW620 cell xenografted athymic nude CD1 mouse at 10 mg/kg, ip measured after 240 mins by HPLC analysis; assay type: ADME, organism-based; outline: as §2
[26] = target: DNA-dependent protein kinase catalytic subunit (Homo sapiens, UniProt P78527); details: LoVo, dose 1.0 µmol/L, time 17.0 hrs
SW-620 [27] = assay: Cell cycle arrest in human SW620 cells assessed as increase in G1-phase cell population at 1 umol/L measured after 16 hrs by propidium iodide staining based flow cytometry relative to control; details: sw-620, 16 h, 1 µM

DNA-dependent protein kinase catalytic subunit, sequence (P78527 whole entry): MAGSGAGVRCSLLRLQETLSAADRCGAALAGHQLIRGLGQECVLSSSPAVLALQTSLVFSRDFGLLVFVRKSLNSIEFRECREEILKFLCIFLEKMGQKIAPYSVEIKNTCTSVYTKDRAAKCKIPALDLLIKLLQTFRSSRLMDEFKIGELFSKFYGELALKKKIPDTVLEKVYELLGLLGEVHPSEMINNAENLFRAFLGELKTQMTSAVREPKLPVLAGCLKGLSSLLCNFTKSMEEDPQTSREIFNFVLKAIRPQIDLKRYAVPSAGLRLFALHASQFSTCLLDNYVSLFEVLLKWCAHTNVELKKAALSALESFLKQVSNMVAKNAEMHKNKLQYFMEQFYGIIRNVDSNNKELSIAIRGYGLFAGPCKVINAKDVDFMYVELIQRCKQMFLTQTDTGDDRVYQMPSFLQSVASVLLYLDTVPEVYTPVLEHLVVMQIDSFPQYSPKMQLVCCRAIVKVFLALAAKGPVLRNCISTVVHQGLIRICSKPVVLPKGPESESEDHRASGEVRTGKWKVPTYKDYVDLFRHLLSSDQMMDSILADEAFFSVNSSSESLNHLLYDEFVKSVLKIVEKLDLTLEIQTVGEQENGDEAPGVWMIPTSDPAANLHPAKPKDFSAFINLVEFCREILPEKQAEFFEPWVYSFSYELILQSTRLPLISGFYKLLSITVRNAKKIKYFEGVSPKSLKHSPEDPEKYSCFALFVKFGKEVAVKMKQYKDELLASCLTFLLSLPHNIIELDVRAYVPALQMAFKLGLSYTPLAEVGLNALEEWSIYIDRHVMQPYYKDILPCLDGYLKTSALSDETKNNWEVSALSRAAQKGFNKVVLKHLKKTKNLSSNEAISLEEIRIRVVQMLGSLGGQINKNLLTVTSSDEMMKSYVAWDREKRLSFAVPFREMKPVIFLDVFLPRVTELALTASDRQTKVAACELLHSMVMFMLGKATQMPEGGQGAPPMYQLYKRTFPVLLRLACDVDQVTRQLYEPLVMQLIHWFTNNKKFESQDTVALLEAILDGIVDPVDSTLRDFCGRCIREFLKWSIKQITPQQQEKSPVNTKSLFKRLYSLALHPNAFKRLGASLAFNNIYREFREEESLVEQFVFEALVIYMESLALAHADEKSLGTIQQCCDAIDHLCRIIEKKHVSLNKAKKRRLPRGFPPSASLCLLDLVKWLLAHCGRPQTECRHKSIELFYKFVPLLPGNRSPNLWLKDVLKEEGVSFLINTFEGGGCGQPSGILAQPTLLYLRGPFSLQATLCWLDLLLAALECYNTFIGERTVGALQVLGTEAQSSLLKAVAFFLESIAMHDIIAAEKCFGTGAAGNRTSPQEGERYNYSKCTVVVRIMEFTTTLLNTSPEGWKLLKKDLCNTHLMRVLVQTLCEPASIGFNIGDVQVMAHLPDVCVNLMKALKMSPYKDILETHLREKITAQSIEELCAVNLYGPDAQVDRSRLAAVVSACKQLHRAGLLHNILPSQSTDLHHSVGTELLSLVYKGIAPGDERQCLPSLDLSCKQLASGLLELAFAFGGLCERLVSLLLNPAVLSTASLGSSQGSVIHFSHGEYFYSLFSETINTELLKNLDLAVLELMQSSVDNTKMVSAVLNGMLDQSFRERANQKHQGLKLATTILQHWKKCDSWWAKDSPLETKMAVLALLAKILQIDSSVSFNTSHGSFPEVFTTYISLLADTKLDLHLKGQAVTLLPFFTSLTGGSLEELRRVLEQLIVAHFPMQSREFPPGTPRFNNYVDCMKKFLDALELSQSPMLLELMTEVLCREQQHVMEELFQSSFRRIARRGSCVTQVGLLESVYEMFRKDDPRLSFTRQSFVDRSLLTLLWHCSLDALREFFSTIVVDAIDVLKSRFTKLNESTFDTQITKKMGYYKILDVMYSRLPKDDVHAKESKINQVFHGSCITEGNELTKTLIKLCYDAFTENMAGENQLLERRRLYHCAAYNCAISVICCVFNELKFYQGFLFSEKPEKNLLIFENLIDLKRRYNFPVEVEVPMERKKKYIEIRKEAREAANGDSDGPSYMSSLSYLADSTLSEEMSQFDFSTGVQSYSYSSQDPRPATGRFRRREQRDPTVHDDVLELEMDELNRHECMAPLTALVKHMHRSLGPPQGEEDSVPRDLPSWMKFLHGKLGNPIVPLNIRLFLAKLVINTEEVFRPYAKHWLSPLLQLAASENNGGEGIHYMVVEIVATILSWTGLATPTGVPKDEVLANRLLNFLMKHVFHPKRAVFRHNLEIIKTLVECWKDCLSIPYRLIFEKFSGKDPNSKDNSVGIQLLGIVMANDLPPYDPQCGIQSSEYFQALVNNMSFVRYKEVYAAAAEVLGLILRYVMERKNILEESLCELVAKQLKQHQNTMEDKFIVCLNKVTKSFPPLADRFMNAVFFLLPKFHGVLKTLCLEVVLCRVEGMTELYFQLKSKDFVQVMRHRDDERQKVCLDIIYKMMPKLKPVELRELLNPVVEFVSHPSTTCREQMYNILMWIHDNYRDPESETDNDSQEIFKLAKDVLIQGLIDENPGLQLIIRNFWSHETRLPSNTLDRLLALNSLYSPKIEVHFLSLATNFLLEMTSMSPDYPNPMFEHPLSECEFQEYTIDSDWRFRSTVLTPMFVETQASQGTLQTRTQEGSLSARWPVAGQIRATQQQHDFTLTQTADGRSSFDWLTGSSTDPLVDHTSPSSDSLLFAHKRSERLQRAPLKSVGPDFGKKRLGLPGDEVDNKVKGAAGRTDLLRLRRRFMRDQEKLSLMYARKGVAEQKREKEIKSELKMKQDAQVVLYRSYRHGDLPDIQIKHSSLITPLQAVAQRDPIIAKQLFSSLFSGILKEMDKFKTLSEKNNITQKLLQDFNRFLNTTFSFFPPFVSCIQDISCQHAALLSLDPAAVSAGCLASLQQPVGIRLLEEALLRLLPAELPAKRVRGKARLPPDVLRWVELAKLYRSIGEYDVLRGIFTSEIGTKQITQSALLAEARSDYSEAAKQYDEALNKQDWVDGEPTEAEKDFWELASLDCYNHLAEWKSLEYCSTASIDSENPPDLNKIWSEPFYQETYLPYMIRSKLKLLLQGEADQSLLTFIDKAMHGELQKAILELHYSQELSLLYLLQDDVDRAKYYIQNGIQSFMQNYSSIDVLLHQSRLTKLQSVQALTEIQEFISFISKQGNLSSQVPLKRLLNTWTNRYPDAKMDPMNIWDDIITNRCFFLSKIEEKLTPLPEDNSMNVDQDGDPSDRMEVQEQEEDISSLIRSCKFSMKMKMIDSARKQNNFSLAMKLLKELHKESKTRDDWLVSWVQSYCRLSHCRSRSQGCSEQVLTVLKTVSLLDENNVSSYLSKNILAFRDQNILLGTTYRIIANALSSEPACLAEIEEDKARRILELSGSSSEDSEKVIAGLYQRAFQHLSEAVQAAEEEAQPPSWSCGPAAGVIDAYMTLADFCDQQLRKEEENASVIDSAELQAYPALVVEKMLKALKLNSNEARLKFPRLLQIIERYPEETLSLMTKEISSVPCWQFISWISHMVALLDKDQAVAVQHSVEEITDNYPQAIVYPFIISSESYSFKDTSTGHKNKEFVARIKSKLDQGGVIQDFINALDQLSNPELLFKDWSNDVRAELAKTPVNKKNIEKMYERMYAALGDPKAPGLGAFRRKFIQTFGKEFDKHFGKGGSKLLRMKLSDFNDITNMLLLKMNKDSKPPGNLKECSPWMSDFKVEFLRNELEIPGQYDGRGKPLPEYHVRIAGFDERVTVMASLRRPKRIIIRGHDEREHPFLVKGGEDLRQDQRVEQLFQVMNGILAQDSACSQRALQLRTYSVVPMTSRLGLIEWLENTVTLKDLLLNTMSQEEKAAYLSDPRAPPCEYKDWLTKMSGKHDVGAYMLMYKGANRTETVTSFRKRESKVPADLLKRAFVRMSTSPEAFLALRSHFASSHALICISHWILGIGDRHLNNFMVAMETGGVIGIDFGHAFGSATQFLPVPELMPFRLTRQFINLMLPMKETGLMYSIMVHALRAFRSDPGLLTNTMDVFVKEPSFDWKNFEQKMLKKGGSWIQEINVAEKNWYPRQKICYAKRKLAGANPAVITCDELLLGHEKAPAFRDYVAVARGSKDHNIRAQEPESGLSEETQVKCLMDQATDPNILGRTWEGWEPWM

Structure (SMILES): O=c1cc(N2CCOCC2)oc2c(-c3cccc4c3sc3ccccc34)cccc12
- LD90 [1]: 0.8 µmol/L
- LD90 [2]: 2.8 Gy
- Activity [3]: Toxic
- GI50 at 120 h [4]: 520 nM
- Activity (SW-620 [5]): 0.13
- AUC(0-inf) [6]: 1300 ng·h/mL
- Cmax [7]: 500 ng/mL
- Tmax [8]: 30 min
- AUC(0-t) [9]: 817 ng·h/mL
- half-life [10]: 127 min
- bioavailability [11]: 33%
- Tmax [12]: 5 min
- CL/F [13]: 66 mL/min/kg
- Kp at 0.25 h [14]: 0.38
- Kp at 1 h [15]: 0.44
- Kp at 4 h [16]: 4.6
- Kp at 0.25 h [17]: 1.1
- Kp at 0.5 h [18]: 2.2
- Kp at 1 h [19]: 3.6
- Kp at 0.25 h [20]: 6.4
- Kp at 1.5 h [21]: 19
- Kp at 4 h [22]: 5
- Kp at 0.25 h [23]: 4.6
- Kp at 0.5 h [24]: 3.2
- Kp at 4 h [25]: 19
- LD90 [26]: 1 Gy
- Activity (SW-620 [27]): 15%
